The full list was thinned out, with hits kept by preference.
INS-1E ATP HTS = preserves ATP levels in cytokine-treated INS-1E cells; protection from cytokine-induced ATP loss, % at 10 µM; INS-1E cytokine-induced death, ATP luminescence, 48 h; normalised: neutral wells 0, positive control 100; 0.1% of 20,000 active; AID 488910;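 active = mean replicate protection from cytokine-induced ATP loss at least 50% and at least 75% of replicates each reaching 50%; inconclusive = meets only one of the two criteria, mean or replicate share; inactive = fails both the mean and replicate share criteria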
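Material: INS-1E rat cells; Quantity: 8000 cells/well; Buffer or medium: phenol-red-free RPMI with 5% fetal bovine serum; Probe or stimulus: cytokine cocktail of IFN-γ, TNF-α and IL-1β; Compound dosing: single test concentration per compound, delivered by pin transfer; Incubation: 48 h co-treatment, 10 min post-lysis read; Signal: CellTiter-Glo luminescence.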
T cruzi HTS = intracellular Trypanosoma cruzi inhibition; intracellular Trypanosoma cruzi in host cells, plate reader; activity score (inhibition), % at 5.01 µM; 4.9% of 22,000 active; in the data active = activity score above about 55%; inconclusive = no clear call, values can overlap the other calls;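 note: parasites and compound incubated about four days before reading; 0% = median of neutral control wells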
A1 apoptosis 2 = compounds inhibiting A1, read as caspase activation; 24,000 tested, under 10 active; MEF A1-2A-BIM cells, caspase-Glo luminescence, 3 h; percent of clofoctol response, DMSO zero; caspase activation, % (no concentration beside the values); in the data active = caspase activation above about 5.9%; inconclusive = no clear call, values can overlap the other calls; inactive = below about 2.2%
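Material: A1-2A-BIM-expressing MEF cells. Buffer or medium: RPMI-1640 plus 10% FBS. Incubation: cells settled overnight, compound exposure 3 h at 37 °C, 5% CO2. Signal: Caspase-Glo 3/7 luminescence, 1 h at room temperature.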
* = called active by the depositor; ? = inconclusive; . = no result shown.

SMILES | INS-1E ATP HTS | T cruzi HTS | A1 apoptosis 2
C[C@H](CO)N1C[C@H](C)[C@H](CN(C)Cc2ccc(Oc3ccccc3)cc2)Oc2c(NC(=O)c3ccncc3)cccc2C1=O | -10.7 | 59.5* | 0.2
C[C@@H]1CCCCO[C@@H](CN(C)C(=O)Nc2ccc(C(F)(F)F)cc2)[C@@H](C)CN([C@H](C)CO)C(=O)c2cc(NS(=O)(=O)c3cccs3)ccc2O1 | -12.7 | 57.4* | -0.1
COc1ccc(/C=N\NC(=O)c2ccccc2O)c(O)c1 | -125.8 | 49.6 | .
COc1ccc(NC(=O)Nc2ccc3c(c2)C(=O)N([C@H](C)CO)C[C@H](C)[C@@H](CN(C)C(=O)Nc2ccc(C(F)(F)F)cc2)OCCCC[C@@H](C)O3)cc1 | -16.5 | 68.7* | .
C[C@H](CO)N1C[C@H](C)[C@H](CN(C)Cc2ccc(C(=O)Nc3ccccc3N)cc2)Oc2ccc(NC(=O)Cc3cn(C)c4ccccc34)cc2CC1=O | 40.3 | 34.2 | .
C[C@@H]1CN([C@@H](C)CO)C(=O)c2cccc(NC(=O)C3CCCCC3)c2O[C@@H]1CN(C)Cc1ccc(Oc2ccccc2)cc1 | -65.3 | 16.9 | .
C[C@H]1CN([C@@H](C)CO)C(=O)Cc2cc(NC(=O)Nc3ccc4c(c3)OCO4)ccc2O[C@H]1CN(C)Cc1ccc(Cl)c(Cl)c1 | -6.4 | 63.3* | .
O=C(O)CCCCCC(=O)N/N=C/c1ccc(F)cc1 | 0.5 | -17.6 | 0.0
Cc1ccc(O)c(/C=N/NC(=O)CCCCCC(=O)O)c1 | -8.4 | 0.9 | -0.2
C[C@@H]1CN([C@@H](C)CO)C(=O)Cc2cc(NC(=O)Nc3ccccc3)ccc2O[C@@H]1CN(C)Cc1ccc(-c2ccccc2)cc1 | -10.8 | 62.4* | -0.6
Nc1cccc(COc2ccc(/C=C/C(=O)NO)cc2)c1 | . | . | -1.0
C[C@@H]1CN([C@H](C)CO)C(=O)Cc2cc(NC(=O)Nc3ccccc3)ccc2O[C@H]1CN(C)Cc1ccc(Oc2ccccc2)cc1 | -46.4 | 49.4 | .
Cc1ccc(S(=O)(=O)N[C@@H](Cc2ccccc2)C(=O)NCCCN=[N+]=[N-])cc1 | . | . | -1.7
C=CCNC(=O)[C@H]1[C@@H]2C(=O)O[C@@H](c3ccccc3)[C@@H](c3ccccc3)N2[C@@H](c2ccc(O)cc2)[C@]12C(=O)Nc1ccc(C#CCC(C(=O)OC)C(=O)OC)cc12 | . | . | 0.6
C[C@@H]1CN([C@H](C)CO)C(=O)c2cccc(NC(=O)c3cnccn3)c2O[C@H]1CN(C)Cc1ccc(Cl)c(Cl)c1 | -11.2 | 28.2 | .
C[C@H](CO)N1C[C@H](C)[C@@H](CN(C)S(=O)(=O)c2ccc(F)cc2)Oc2c(NC(=O)Nc3ccc(C(F)(F)F)cc3)cccc2C1=O | -33.3 | 56.8* | 1.6
C[C@H]1CN([C@@H](C)CO)C(=O)c2cc(NC(=O)Nc3ccccc3)ccc2O[C@H]1CN(C)Cc1ccc2c(c1)OCO2 | . | 51.6* | .
C[C@@H]1CN([C@H](C)CO)C(=O)Cc2cc(NS(=O)(=O)c3ccccc3)ccc2O[C@@H]1CN(C)S(=O)(=O)c1ccc(Cl)cc1 | 0.5 | 68.2* | .
C[C@H](CO)N1C[C@H](C)[C@@H](CN(C)CC2CC2)OCCCC[C@H](C)Oc2ccc(NC(=O)Nc3cccc4ccccc34)cc2C1=O | . | . | 0.9
C[C@H](CO)N1C[C@H](C)[C@H](CN(C)C)Oc2ncc(-c3cccc(F)c3)cc2C1=O | . | 71.3* | .
C=CCNC(=O)[C@H]1[C@@H]2C(=O)O[C@@H](c3ccccc3)[C@@H](c3ccccc3)N2[C@@H](c2ccc(OCCO)cc2)[C@]12C(=O)N(C(=O)OCCOC)c1ccc(C#CC3=CCCCC3)cc12 | . | . | -1.1
C[C@H]1CN([C@@H](C)CO)C(=O)c2cccc(NC(=O)NC3CCCCC3)c2O[C@H]1CN(C)Cc1ccc(Oc2ccccc2)cc1 | -32.4 | 26.7 | 1.1
C/C(=N\O)C(=O)NCCCCCNC(=O)OCc1ccccc1 | . | . | 0.4
COC(=O)[C@H](Cc1ccccc1)N1C(=O)O[C@H](Cc2ccccc2)[C@@H]1/C=C/C1CC1 | . | . | -0.1
C[C@@H]1CCCCO[C@H](CN(C)CC2CCCCC2)[C@@H](C)CN([C@H](C)CO)C(=O)c2cc(NC(=O)Nc3cccc4ccccc34)ccc2O1 | -32.8 | 63.5* | .
